Converted amounts (≈) assume the structure as drawn. The source made the active and inactive calls. The calls are words filed in the database; no cut-off is given here.
Legend:
[1] = Inhibition of Escherichia coli MurD ligase catalyzed addition of D-Glu to UDP-MurNAc-L-Ala after 15 mins by colorimetric analysis
Procedure, shortened: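 Malachite green colorimetric detection of orthophosphate released by E. coli MurD ligase, with 0.01% Triton X-100 present to avoid aggregate-based nonspecific inhibition. IC50 is taken as the inhibitor concentration that leaves 50% residual enzyme activity.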

Escherichia coli [2] = assay: Inhibition of Escherichia coli MurD ligase catalyzed addition of D-Glu to UDP-MurNAc-L-Ala assessed as residual activity at 500 uM after 15 mins by colorimetric analysis
Procedure, shortened: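 E. coli MurD activity read by malachite green detection of released orthophosphate, with 0.01% Triton X-100 present. Residual activity (%) measured with 500 μM test compound. Values are the mean of two independent experiments, with standard deviations within ±10% of the mean.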

Staphylococcus aureus = assay: Antibacterial activity against Staphylococcus aureus ATCC 29213 after 18 to 24 hrs by CLSI method; assay type: functional
Enterococcus faecalis = assay: Antibacterial activity against Enterococcus faecalis ATCC 29212 after 18 to 24 hrs by CLSI method; assay type: functional
Escherichia coli [3] = assay: Antibacterial activity against Escherichia coli ATCC 25922 after 18 to 24 hrs by CLSI method; assay type: functional, organism-based
Pseudomonas aeruginosa = assay: Antibacterial activity against Pseudomonas aeruginosa ATCC 27853 after 18 to 24 hrs by CLSI method; assay type: functional, organism-based

Row | Structure (SMILES) | IC50 [1] [µM] | Activity (Escherichia coli [2]) [%] | also measured
1 | O=C(O)CC[C@@H](NC(=O)c1cccc(CN(C(=O)C(=O)O)c2ccc(/C=C3\SC(=S)NC3=O)cc2)c1)C(=O)O | 5 | – | –
2 | O=C(O)CCC(=O)N(Cc1cccc(C(=O)N[C@H](CCC(=O)O)C(=O)O)c1)c1ccc(/C=C2\SC(=S)NC2=O)cc1 | 7 | – | MIC (Staphylococcus aureus): 128 µg/mL (≈ 213 µM); MIC (Enterococcus faecalis): 128 µg/mL (≈ 213 µM); Activity (Escherichia coli [3]): inactive; Activity (Pseudomonas aeruginosa): inactive
3 | O=C(O)CC[C@@H](NC(=O)c1cccc(CNc2ccc(/C=C3\NC(=O)NC3=O)cc2)c1)C(=O)O | – | 99 | –
4 | O=C(O)CCC(=O)N(Cc1cccc(C(=O)N[C@H](CCC(=O)O)C(=O)O)c1)c1ccc(/C=C2\SC(=O)NC2=O)cc1 | 105 | – | –
5 | O=C(O)CC[C@@H](NC(=O)c1cccc(CNc2cccc(OCC(=O)O)c2)c1)C(=O)O | – | 89 | –
6 | N=C1NC(=O)/C(=C/c2ccc(NCc3cccc(C(=O)N[C@H](CCC(=O)O)C(=O)O)c3)cc2)S1 | – | 85 | –
7 | COC(=O)CCC(=O)N(Cc1cccc(C(=O)N[C@H](CCC(=O)OC)C(=O)OC)c1)c1ccc(/C=C2\SC(=S)NC2=O)cc1 | – | – | Activity (Staphylococcus aureus): inactive; Activity (Enterococcus faecalis): inactive; Activity (Escherichia coli [3]): inactive; Activity (Pseudomonas aeruginosa): inactive
8 | O=C(O)CC[C@@H](NC(=O)c1cc(CNc2ccc(/C=C3\SC(=S)NC3=O)cc2)ccc1F)C(=O)O | 253 | – | –
9 | COC(=O)CC[C@@H](NC(=O)c1cccc(CN(C(=O)CC(=O)OC)c2ccc(/C=C3\SC(=S)NC3=O)cc2)c1)C(=O)OC | – | – | Activity (Staphylococcus aureus): inactive; Activity (Enterococcus faecalis): inactive; Activity (Escherichia coli [3]): inactive; Activity (Pseudomonas aeruginosa): inactive

Continued, in another order:

Row | IC50 [1] [µM] | Activity (Escherichia coli [2]) [%] | Structure (SMILES) | also measured
10 | 124 | – | O=C(O)CC[C@@H](NC(=O)c1cc(CNc2ccc(/C=C3\SC(=S)NC3=O)cc2)ccc1O)C(=O)O | –
11 | – | 96 | O=C(O)/C=C/c1ccc(NCc2cccc(C(=O)N[C@H](CCC(=O)O)C(=O)O)c2)cc1 | –
12 | – | 88 | O=C(O)CC[C@@H](NC(=O)c1ccc(NCc2ccc(/C=C3\SC(=O)NC3=O)cc2)cc1)C(=O)O | –
13 | – | 94 | O=C(O)CC[C@@H](NC(=O)c1ccc2ccn(Cc3ccc(OCC(=O)O)cc3)c2c1)C(=O)O | –
14 | – | 71 | O=C(O)CC[C@@H](NC(=O)c1cc(CNc2ccc(/C=C3\SC(=O)NC3=O)cc2)ccc1F)C(=O)O | –
15 | 40 | – | O=C(O)CC[C@@H](NC(=O)c1cccc(CN(C(=O)C(=O)O)c2ccc(/C=C3\SC(=O)NC3=O)cc2)c1)C(=O)O | –
16 | – | 87 | O=C(O)CC[C@@H](NC(=O)c1cccc(CNc2ccc(OCC(=O)O)cc2)c1)C(=O)O | –
17 | 15 | – | O=C(O)CC[C@@H](NC(=O)c1cccc(CN(C(=O)CC(=O)O)c2ccc(/C=C3\SC(=O)NC3=O)cc2)c1)C(=O)O | –
18 | 3 | – | O=C(O)CC[C@@H](NC(=O)c1cccc(CN(C(=O)CC(=O)O)c2ccc(/C=C3\SC(=S)NC3=O)cc2)c1)C(=O)O | MIC (Enterococcus faecalis): 128 µg/mL (≈ 219 µM); Activity (Escherichia coli [3]): inactive; Activity (Pseudomonas aeruginosa): inactive
